{"source": "paper PMC2854012", "about": "(Cancer chemotherapy and pharmacology, 2009)", "key": {"[1]": {"tested_on": "insulin-stimulated glucose transport", "settings": "cited from earlier work"}, "[2]": {"tested_on": "patients with advanced malignancies", "test": "Tumor response by RECIST in the phase I trial of UCN-01 with prednisone", "assay_type": "in vivo, human", "settings": "15 patients", "outline": "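Tumor response assessed radiographically every two cycles by RECIST. Patients received continuous IV test compound (72 h in cycle 1, 36 h thereafter) plus oral glucocorticoid 60 mg/m2/day on days 1-5, in 28-day cycles.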"}, "[3]": {"test": "Plasma pharmacokinetics of UCN-01 in patients", "assay_type": "in vivo, human", "outline": "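Heparinized blood drawn in cycle 1 before dosing, 12, 24, 48 and 72 h after infusion start, and 12, 24 and 48 h after infusion end. Cycle 2 sampled pre-dose, at 36 h and 24 h post-end. Plasma spun 1200 x g, 5 min, 4°C, stored -80°C; assayed by HPLC-UV. Noncompartmental analysis: Cmax by inspection; λz from ≥3 terminal points; t1/2 = 0.693/λz; linear-trapezoidal AUC extrapolated by Ct/λz; CL = dose/AUC.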"}, "[4]": {"tested_on": "patients with advanced malignancies", "test": "Phase I safety and toxicity, DLT and MTD of UCN-01 with prednisone", "assay_type": "in vivo, human", "outline": "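Open-label single-arm escalation with 3-6 patients per level. Test compound by continuous IV infusion, 72 h (days 3-5) in cycle 1, then 36 h from day 3; levels 17, 24, 34 mg/m2/24 h. Oral glucocorticoid 60 mg/m2/day, days 1-5; 28-day cycles. Graded by NCI CTC v2.0. DLT: grade 3-4 non-hematologic (separate hyperglycemia rules), grade 4 granulocytopenia or thrombocytopenia. MTD: ≤1 of 6 with DLT.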"}, "protein kinase C": {"target": "protein kinase C", "settings": "cited from earlier work"}, "[5]": {"tested_on": "patients with refractory neoplasms", "settings": "cited from earlier work"}, "[6]": {"settings": "15 patients, 55 courses, with prednisone"}, "[7]": {"settings": "drug-related adverse events, 15 patients, all dose levels"}}, "note": "“Also recorded” adds a separate entry of the source.", "data": [{"smiles": "CN[C@@H]1C[C@H]2O[C@@](C)([C@@H]1OC)n1c3ccccc3c3c4c(c5c6ccccc6n2c5c31)C(=O)NC4", "note": "[Staurosporine]", "values": [{"measurement": "effect on insulin-stimulated glucose transport", "setting": "[1]", "value": "inhibit insulin-stimulated glucose transport"}]}, {"smiles": "CN[C@@H]1C[C@H]2O[C@@](C)([C@@H]1OC)n1c3ccccc3c3c4c(c5c6ccccc6n2c5c31)C(=O)N[C@@H]4O", "note": "[UCN-01, 7-hydroxy staurosporine]", "values": [{"measurement": "patients with stable disease for longer than two cycles", "setting": "[2]", "value": "five"}, {"measurement": "response as defined by RECIST criteria", "setting": "[2]", "value": "No objective responses; also recorded: None of the 15 patients had a response"}, {"measurement": "Clearance Mean", "setting": "[3]; cycle 1, 72-h IV infusion, UCN-01 17 mg/m^2/24 h, with prednisone", "value": 5.4, "unit": "mL/h/m^2"}, {"measurement": "Clearance Mean", "setting": "[3]; cycle 1, 72-h IV infusion, UCN-01 24 mg/m^2/24 h, with prednisone", "value": 3.1, "unit": "mL/h/m^2"}, {"measurement": "Clearance Mean", "setting": "[3]; cycle 1, 72-h IV infusion, UCN-01 34 mg/m^2/24 h, with prednisone", "value": 4.2, "unit": "mL/h/m^2"}, {"measurement": "half-life", "setting": "[3]; human, plasma, intravenous, half-life, at the MTD, with prednisone", "value": "~18.8", "unit": "days"}, {"measurement": "Cmax", "setting": "[3]; human, plasma, intravenous, mean Cmax, at the MTD, with prednisone", "value": "~12000", "unit": "ng/mL"}, {"measurement": "AUC(0-inf)", "setting": "[3]; human, plasma, iv, AUCinf Mean, cycle 1, 72-h IV infusion, UCN-01 17 mg/m^2/24 h, with prednisone", "value": 3130, "unit": "µg·h/mL"}, {"measurement": "Cmax", "setting": "[3]; human, plasma, iv, Cmax Mean, cycle 1, 72-h IV infusion, UCN-01 17 mg/m^2/24 h, with prednisone", "value": 10000, "unit": "ng/mL"}, {"measurement": "clearance", "setting": "[3]; range over all dose levels (17, 24 and 34 mg/m^2/24 h x 72 h)", "value": "2.13−5.47 mL/h/m^2"}, {"measurement": "cumulative toxicities", "setting": "[4]; [6]", "value": "no cumulative toxicities"}, {"measurement": "grade 4 adverse events", "setting": "[4]; [6]", "value": "no grade 4 adverse events"}, {"measurement": "patients developing some grade of hyperglycemia", "setting": "[4]; 15 patients, with prednisone", "value": "All patients"}, {"measurement": "MTD and recommended phase II dose, cycle 2 and beyond", "setting": "[4]; CIV over 36 h, with prednisone 60 mg/m^2/day for 5 days every cycle", "value": 36, "unit": "mg/m^2/cycle"}, {"measurement": "reduction in the maximum dose of UCN-01 that could be safely administered", "setting": "[4]; combination with prednisone versus single agent on the same schedule", "value": 44, "unit": "%"}, {"measurement": "DLTs", "setting": "[4]; dose level 2 (72 mg/m^2 total dose over 72 h for cycle 1 followed by 36 mg/m^2/cycle), six patients", "value": "without any DLTs"}, {"measurement": "grade 3 hyperglycemia, patients", "setting": "[4]; dose level 3 (102 mg/m^2 total dose over 72 h for cycle 1 followed by 51 mg/m^2/cycle)", "value": "three"}, {"measurement": "DLT: grade 3 hypophosphatemia during cycle 1, patients", "setting": "[4]; dose level 3 (102 mg/m^2 total dose over 72 h for cycle 1 followed by 51 mg/m^2/cycle), six patients", "value": "Two of the six patients"}, {"measurement": "Anemia grade 2, No. of patients", "setting": "[4]; [7]", "value": "2 (1)"}, {"measurement": "Headache grade 2, No. of patients", "setting": "[4]; [7]", "value": "2 (1)"}, {"measurement": "Hyperglycemia grade 2, No. of patients", "setting": "[4]; [7]", "value": "2 (9)"}, {"measurement": "Hypoalbuminemia grade 2, No. of patients", "setting": "[4]; [7]", "value": "2 (2)"}, {"measurement": "Hyponatremia grade 3, No. of patients", "setting": "[4]; [7]", "value": "3 (1)"}, {"measurement": "Hypophosphatemia grade 2, No. of patients", "setting": "[4]; [7]", "value": "2 (6)"}, {"measurement": "Hypophosphatemia grade 3, No. of patients", "setting": "[4]; [7]", "value": "3 (4)"}, {"measurement": "Leucopenia grade 2, No. of patients", "setting": "[4]; [7]", "value": "2 (1)"}, {"measurement": "Leucopenia grade 3, No. of patients", "setting": "[4]; [7]", "value": "3 (1)"}, {"measurement": "Neutropenia grade 2, No. of patients", "setting": "[4]; [7]", "value": "2 (1)"}, {"measurement": "Rash/desquamation grade 2, No. of patients", "setting": "[4]; [7]", "value": "2 (1)"}, {"measurement": "Visual (photophobia) grade 2, No. of patients", "setting": "[4]; [7]", "value": "2 (1)"}, {"measurement": "MTD and recommended phase II dose, cycle 1", "setting": "[4]; total dose CIV over 72 h, with prednisone 60 mg/m^2/day for 5 days every cycle", "value": 72, "unit": "mg/m^2"}, {"measurement": "GI toxicity", "setting": "[4]; with prednisone", "value": "did not observe any significant GI toxicity"}, {"measurement": "pulmonary toxicity", "setting": "[4]; with prednisone", "value": "did not observe any pulmonary toxicity"}, {"measurement": "IC50", "setting": "protein kinase C", "value": "4 to 30", "unit": "nM"}, {"measurement": "toxicity at the dose level above the single-agent MTD", "setting": "[5]; 159 mg/m^2 over 72 h", "value": "grade 4 hyperglycemia and vomiting"}, {"measurement": "MTD, single agent, cycle 1", "setting": "[5]; over 72h, same schedule", "value": 127.5, "unit": "mg/m^2"}, {"measurement": "duration of prolonged disease stabilization", "setting": "[5]; patient with alk-positive anaplastic large-cell lymphoma", "value": "> 2.5", "unit": "years"}, {"measurement": "partial response", "setting": "[5]; patient with melanoma", "value": "One partial response"}, {"measurement": "\"free\" UCN-01 levels at the end of infusion", "setting": "[5]; supernatant of ultracentrifuged plasma, 24 mg/m^2/day for 3 days", "value": "200 to 600", "unit": "nmol/L"}, {"measurement": "MTD, single agent, subsequent cycles", "setting": "[5]; total dose administered over 36 h", "value": 63, "unit": "mg/m^2"}]}]}
